According to the RNAGym collection of RNA variant scans (doi:10.1126/science.aae0568):
Variants at the floor of the assay were thinned out.

B1: tRNA (parent)
chain: GUUCCGUUGGCGUAAUGGUAACGCGUCUCCCUCCUAAGGAGAAGACUGCGGGUUCGAGUCCCGUACGGAACG

Variants of: B1
Assay: yeast fitness relative to wild type (ratio to wild type); higher = fitter; tRNA-Arg(CCU), competitive growth, 37 C, YPD
Outline: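 The tRNA-Arg(CCU) gene variants were made by chemical synthesis with a 3% per-site mutation rate at 69 sites and inserted at the native genomic locus of Saccharomyces cerevisiae. After pooling, the strains were competed in YPD at 37°C for 24 hours in six parallel replicates. Gene amplicons from the start population and each end population were read by 100-nucleotide paired-end sequencing, and Darwinian fitness relative to wild type was taken from genotype frequency changes. Genotypes needed ≥ 100 starting reads, and estimates < 0.5 were set to 0.5.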

Row | Variant | yeast fitness
1 | C5U A21U C29U C30G A70U | 0.543
2 | C5U C22U C34A A42U G44C C61A | ≤ 0.5
3 | C5U U19C A21U A37C C61A A65C | ≤ 0.5
4 | C5U C27U G58A C60G | ≤ 0.5
5 | C5U C24U C33U G44C G68A | ≤ 0.5
6 | C5U A42C G67U | 0.69
7 | C5U U28G C62U A65G | ≤ 0.5
8 | C5U C22A U32A C60G | ≤ 0.5
9 | G6A A36U A45U | ≤ 0.5
10 | C5U C30A U53A C62U | 0.659
11 | C5U G9C A36G | 0.538
12 | C5U C27G C46U | 0.753
13 | C5U A20C G63A | 0.607
14 | C5U C33U A45G C61U | ≤ 0.5
15 | C5U G25C A36C A40U | ≤ 0.5
16 | C5U C11U A37G C60G | 0.581
17 | C5U A21G C27U G41A C66A | ≤ 0.5
18 | C5U C30G U64A | 0.578
19 | C5U U32C C49U | 0.842
20 | C5U U28A A65U | 0.553
21 | C5U G9A G10C G25A C33G G39A | ≤ 0.5
22 | G6A A20C U28A C31A C33U A37C G50A A65U | ≤ 0.5
23 | C5U C22G C31G U54G | ≤ 0.5
24 | C5U G9A G39A G48A A57U | ≤ 0.5

Row | Variant | yeast fitness
25 | C5U C33G G56C A69U | ≤ 0.5
26 | C5U U32C G39A C60U C61G | 0.527
27 | C5U U13C U35G C49U | 0.608
28 | C5U C31A C34U A43G | 0.77
29 | C5U C11A A21G G23C | ≤ 0.5
30 | C5U C11A A20C C22G C30U C31G | ≤ 0.5
31 | C5U G23C C55A | 0.566
32 | C5U G6A | 0.884
33 | C5U G18A A42C | 0.674
34 | C5U U7C U26A | 0.677
35 | G6A A21G C33G A57U C62U | ≤ 0.5
36 | C5U C24A G39C A70C | ≤ 0.5
37 | C5U C11A C22G C55G C60G | 0.997
38 | C5U C29A A37U G38A | ≤ 0.5
39 | C5U A15G A42U | 0.703
40 | C5U C22U C33U C49U C62G | ≤ 0.5
41 | C5U C11U A15U C31U C49U | ≤ 0.5
42 | C5U C31A U32C A37C G50C A69C | 0.731
43 | G6A A14G G23A C24G G44A | ≤ 0.5
44 | C5U C46A C55G C66U A69U | ≤ 0.5
45 | G6A A15G C22A | ≤ 0.5
46 | C5U G25A A45G G50C A69C | ≤ 0.5
47 | C5U C24A U32C | 0.565
48 | C5U G39C | 0.769

Row | Variant | yeast fitness
49 | C5U A15C G23C | ≤ 0.5
50 | C5U U16G | 0.809
51 | C5U U16C | 0.972
52 | C5U C11U A20U | 0.561
53 | C5U C29A G39C G63A U64C A69C | ≤ 0.5
54 | C5U G12A C29U | 0.565
55 | C5U G17C C30A | 0.548
56 | C5U C31A A40G | 0.743
57 | G6A A15C U28A C31G U64A C66U G68C | ≤ 0.5
58 | G6A A20C A36C U47A G48C U54G A65C | ≤ 0.5
59 | C5U U8A G18C C29U A45C | 0.554
60 | C5U C55G C66U A69U | ≤ 0.5
61 | G6A A20G A36G C49G C55U | ≤ 0.5
62 | C5U U16C U59G | ≤ 0.5
63 | C5U U28C C29U G63C A65U | ≤ 0.5
64 | C5U G6A A65U C66U A70G | ≤ 0.5
65 | G6A A14G C66A | ≤ 0.5
66 | C5U A36U C60U | 0.81
67 | C5U C24U G44C | 0.528
68 | C5U U8C A20G C30A A57U C61U | ≤ 0.5
69 | C5U U7C C46U | 0.728
70 | C5U G17A A36U U47A C66U | 0.58
71 | C5U C22G C29G A69U | ≤ 0.5
72 | C5U C11A A21G A70G | ≤ 0.5

Row | Variant | yeast fitness
73 | C5U C27G C33G A42C U64A | ≤ 0.5
74 | G6A A15U C22A | ≤ 0.5
75 | C5U G12C A42G C55A C62A | ≤ 0.5
76 | C5U G17A A40U A42C C49A G56A | ≤ 0.5
77 | C5U A21C A43C | ≤ 0.5
78 | C5U C46U G50C C61U | ≤ 0.5
79 | G6A A37G | 0.722
80 | C5U U13A A15G A20G C22G C46G G51A | ≤ 0.5
81 | C5U C34A A57G | ≤ 0.5
82 | C5U U32C | 0.892
83 | C5U U32C U35C C49G | ≤ 0.5
84 | C5U G44C A69U | 0.815
85 | C5U A45G | 0.974
86 | C5U A45U | 1.01
87 | C5U U13C C24G U26C A37G U54G C61G | 0.575
88 | C5U U7C C30A A42C | 0.583
89 | G6A A37G C60G A70U | ≤ 0.5
90 | C5U G50C U54C | ≤ 0.5
91 | C5U C33U A65G | 0.63
92 | G6A A15U A69U A70U | ≤ 0.5
93 | C5U A20U | 0.94
94 | C5U G9A A37C C60U G67A | ≤ 0.5
95 | G6A A15C A20U A36U G39A | ≤ 0.5
96 | C5U A20U C30A G67A A70G | 0.657

Row | Variant | yeast fitness
97 | C5U C34A G38C A70C | 0.608
98 | G6A A14G A45G | 0.797
99 | C5U A40G G56A A69C | 0.575
100 | C5U G18C C49U U54G | ≤ 0.5
101 | C5U G10C C30G C34U A42C | ≤ 0.5
102 | C5U C22U C30G C55U | ≤ 0.5
103 | C5U C34G U64A | ≤ 0.5
104 | G6A A21C U28A C62U | ≤ 0.5
105 | C5U G18C A40G A43C U54A | 0.72
106 | C5U C61A | 0.612
107 | G6A A20U C62U A65G | ≤ 0.5
108 | G6A A14U G52A G63C | ≤ 0.5
109 | C5U C11G C22U C30G G58C C60G | ≤ 0.5
110 | C5U G23C U26C U32A A42U A65C | ≤ 0.5
111 | C5U U8C G41C A69U | ≤ 0.5
112 | C5U C22U C27G A65U | ≤ 0.5
113 | C5U G41C | 0.91
114 | C5U G25A C49U | 0.802
115 | C5U U19A A21G A43C G51C | ≤ 0.5
116 | C5U C22G A65G | 0.588
117 | C5U U13C C22G C29A A45U | ≤ 0.5
118 | C5U C49G | 0.919
119 | C5U U19G U53A | 0.529
120 | C5U U7C A40U U59A A65U G68A | 0.649

Row | Variant | yeast fitness
121 | G6A A15C U16C | ≤ 0.5
122 | C5U C33G | 0.777
123 | C5U C33A | 0.737
124 | C5U U13C U19A A21U C24A | 0.511
125 | C5U U26A C55G C61A | ≤ 0.5
126 | C5U C24U A36G C46A U47C C55A G67A | ≤ 0.5
127 | C5U G23A A69U | ≤ 0.5
128 | C5U A15U U19C | 0.672
129 | C5U C22U C33U G67A | ≤ 0.5
130 | C5U G58C U59C A70G | ≤ 0.5
131 | C5U C24G A43C A45U G52A | ≤ 0.5
132 | C5U G56C C60A | 0.641
133 | G6A A36C | 0.53
134 | C5U G17C C24G G38C G51C U59G | ≤ 0.5
135 | C5U U26C A40U | ≤ 0.5
136 | G6A A43G A65U | 0.604
137 | C5U C29G | 0.64
138 | C5U C24U G52U C55A | ≤ 0.5
139 | C5U U8C A21G A42U G58A | 0.726
140 | G6A A36U G41A C60G | ≤ 0.5
141 | C5U C31U G50A C55G | 0.57
142 | G6A A20C A57C | ≤ 0.5
143 | C5U C24U A40C | 0.634
144 | C5U C24U A40G | 0.637

Row | Variant | yeast fitness
145 | G6A A15C C27A A43G | 0.592
146 | C5U A15G A20C U26C G41C G52C A57U A65U | ≤ 0.5
147 | C5U C34A G50A U59G C62A | ≤ 0.5
148 | C5U A15G U16C C66U | ≤ 0.5
149 | G6A A43G | 0.801
150 | C5U G6C A21U U35C G39A | ≤ 0.5
151 | C5U A40C | 0.851
152 | C5U A45C G56A | 0.801
153 | C5U C11U C24U G44C | ≤ 0.5
154 | C5U G23C U32C A42G U54A | ≤ 0.5
155 | C5U A37U A42U G67A | ≤ 0.5
156 | G6A A14G C24A A36G A45U | ≤ 0.5
157 | C5U C33A A36C A37C A43G A70U | ≤ 0.5
158 | C5U G44C G68U | 0.663
159 | C5U U13G C30U | 0.663
160 | C5U C22U G52A U53C U59G C61G C62U | ≤ 0.5
161 | C5U C27A C61U | 0.589
162 | C5U G17A | 0.929
163 | C5U U28G C61G | 0.58
164 | C5U C11U G25C A45C C62A A70U | 0.611
165 | C5U G12A G48A | 1.18
166 | C5U A42G A65C | 0.596
167 | C5U C22U C27U A42G C55A C60A A70U | 0.57
